Reference: ChEMBL document CHEMBL1154907, “Synthesis and preclinical evaluations of 2-(2-fluorophenyl)-6,7-methylenedioxyquinolin-4-one monosodium phosphate (CHM-1-P-Na) as a potent antitumor agent” (J Med Chem, 2010)
Values after ≈ are worked out from the molar mass of the structure shown. Active and inactive are the calls of the source. No cut-off for these calls is given here.

How the values were obtained:
[1] = target: Mitogen-activated protein kinase 10 (Homo sapiens) (UniProt P53779); assay: Inhibition of human JNK3 at 10 uM by enzyme assay
Method in brief: (§1)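 Commercial spectrum screen of enzyme assays under standard protocols; percent inhibition tested at 10 μM; IC50 determined for targets showing significant inhibition at that concentration; SEM given where multiple independent determinations.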

[2] = tested on: MDA-MB-231; assay: Growth inhibition of human MDA-MB-231 cells by SRB assay; type: functional
Method in brief: (§2)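 Human cancer cell panel; five concentrations from 10^-4 to 10^-8 M; growth measured by sulforhodamine B colorimetric method; GI50, TGI and LC50 derived from computer-analysed dose-response curves.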

[3] = target: Glutamate decarboxylase (Clostridium perfringens (strain 13 / Type A)) (UniProt Q8XIQ6); assay: Inhibition of Clostridium perfringens glutamate decarboxylase at 10 uM by enzyme assay
Method in brief: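 Single-concentration screen at 10 μM in a contract enzyme assay panel run under standard protocols. Read-out is percent inhibition of the enzyme.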

[4] = tested on: SF-539; assay: Growth inhibition of human SF539 cells by SRB assay; type: functional
Method in brief: (§3)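 Cancer cell panel; growth measured by sulforhodamine B colorimetric method across five concentrations from 10^-4 to 10^-8 M; GI50, TGI and LC50 derived from computer-analysed dose-response curves.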

[5] = tested on: St-4; assay: Growth inhibition of human St-4 cells by SRB assay; type: functional; method in brief: as §3
[6] = tested on: OVCAR-5; assay: Growth inhibition of human OVCAR5 cells by SRB assay; type: functional; method in brief: as §2
[7] = tested on: SF-295; assay: Growth inhibition of human SF295 cells by SRB assay; type: functional; method in brief: as §3
[8] = tested on: U-251; assay: Growth inhibition of human U251 cells by SRB assay; type: functional; method in brief: as §3
[9] = Growth inhibition of human RXF631L cells by SRB assay; type: functional, RXF 631; method in brief: as §3
[10] = tested on: SK-OV-3; assay: Growth inhibition of human SKOV3 cells by SRB assay; type: functional; method in brief: as §3
[11] = tested on: LOX IMVI; assay: Growth inhibition of human LOXIMVI cells by SRB assay; type: functional; method in brief: as §2
[12] = tested on: OVCAR-3; assay: Antitumor activity against human OVCAR-3 cells xenografted in nude mouse assessed as increase in lifespan of organism at 200 mg/kg, ip administered in Q7D x 3 schedule relative to control; type: functional; conditions: route intraperitoneal
[13] = Solubility in water; type: physicochemical; conditions: buffer
[14] = AUC (0 to infinity) in CD1 mouse at 10 mg/kg, ip; type: ADME, organism-based; design: dose 10 mg/kg, route intraperitoneal, time infinity; conditions: plasma
Method in brief: (§4)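 Male CD-1 (Crl.) mice (22-24 g), single 10 mg/kg dose. Prodrug in 9% NaHCO3/water (1 mg/mL) given iv by tail vein or po by gavage after 4 h fast; parent given ip in cremophor/DMSO/saline 20/5/75 (2 mg/mL). Plasma sampled to 27 h, three mice per time point, acetonitrile precipitation, LC-MS/MS (ESI positive); parameters from mean plasma concentrations.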

[15] = target: Pepsin A (Sus scrofa) (UniProt P00791); assay: Inhibition of pig pepsin at 10 uM by enzyme assay; method in brief: as §1
[16] = tested on: SK-OV-3; assay: Induction of mitotic arrest in human SKOV3 cells assessed as increase in cyclin B1 expression at 10 uM after 24 hrs by Western blot; type: functional, cell-based
Method in brief: (§5)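 SKOV-3 cells in DMEM/F-12 with 10% fetal calf serum, treated with 10 μM or vehicle (DMSO). Lysates, 50 μg protein, resolved by SDS-PAGE, transferred to PVDF, probed for cyclin B1 or securin with β-actin loading control; ECL detection, bands quantified by phosphorimaging; at least three separate experiments.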

[17] = Mean residence time in CD1 mouse at 10 mg/kg, ip; type: ADME, organism-based; design: dose 10 mg/kg, route intraperitoneal; conditions: in vivo
Method in brief: (§6)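 Male CD-1 (Crl.) mice, 22-24 g, single 10 mg/kg ip bolus of parent drug in cremophor/DMSO/saline (20/5/75, v/v; 2 mg/mL, 5 mL/kg). Blood sampled at 0, 5, 15, 30 min, 1, 1.5, 2, 4, 6, 9, 24, 27 h, three mice per time point. Plasma extracted with acetonitrile, analysed by LC-MS/MS. Parameters calculated from mean plasma concentrations.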

[18] = tested on: NCI-H23; assay: Growth inhibition of human NCI-H23 cells by SRB assay; type: functional; method in brief: as §2
[19] = Cmax in CD1 mouse at 10 mg/kg, ip; type: ADME, organism-based; design: dose 10 mg/kg, route intraperitoneal; conditions: in vivo; method in brief: as §4
[20] = tested on: DMS-273; assay: Growth inhibition of human DMS273 cells by SRB assay; type: functional; method in brief: as §2
[21] = target: MAO-A (Homo sapiens, UniProt P21397); assay: Inhibition of human MAO-A at 10 uM by enzyme assay; method in brief: as §1
[22] = tested on: MCF7; assay: Growth inhibition of human MCF7 cells by SRB assay; type: functional; method in brief: as §2
[23] = target: Cathepsin S (Homo sapiens) (UniProt P25774); assay: Inhibition of human cathepsin S at 10 uM by enzyme assay; method in brief: as §1
[24] = Growth inhibition of human HBC5 cells by SRB assay; type: functional; method in brief: as §2
[25] = tested on: OVCAR-4; assay: Growth inhibition of human OVCAR4 cells by SRB assay; type: functional; method in brief: as §2
[26] = tested on: HCC 2998; assay: Growth inhibition of human HCC2998 cells by SRB assay; type: functional; method in brief: as §2
[27] = Half life in CD1 mouse at 10 mg/kg, ip; type: ADME, organism-based; design: dose 10 mg/kg, route intraperitoneal; conditions: in vivo; method in brief: as §6
[28] = tested on: SNB-75; assay: Growth inhibition of human SNB75 cells by SRB assay; type: functional; method in brief: as §3
[29] = tested on: SK-OV-3; assay: Induction of mitotic arrest in human SKOV3 cells assessed as microtubule disruption at 10 uM after 24 hrs by SDS-PAGE; type: functional, cell-based
[30] = tested on: SK-OV-3; assay: Induction of mitotic arrest in human SKOV3 cells assessed as increase in securin expression at 10 uM after 24 hrs by Western blot; type: functional, cell-based; method in brief: as §5
[31] = tested on: PC-3; assay: Growth inhibition of human PC3 cells by SRB assay; type: functional; method in brief: as §2
[32] = Growth inhibition of human BSY1 cells by SRB assay; type: functional, BSY-1; method in brief: as §2
[33] = read-out: pLC50 (the source's name) (converted)

MAO-A, sequence (P21397 whole entry): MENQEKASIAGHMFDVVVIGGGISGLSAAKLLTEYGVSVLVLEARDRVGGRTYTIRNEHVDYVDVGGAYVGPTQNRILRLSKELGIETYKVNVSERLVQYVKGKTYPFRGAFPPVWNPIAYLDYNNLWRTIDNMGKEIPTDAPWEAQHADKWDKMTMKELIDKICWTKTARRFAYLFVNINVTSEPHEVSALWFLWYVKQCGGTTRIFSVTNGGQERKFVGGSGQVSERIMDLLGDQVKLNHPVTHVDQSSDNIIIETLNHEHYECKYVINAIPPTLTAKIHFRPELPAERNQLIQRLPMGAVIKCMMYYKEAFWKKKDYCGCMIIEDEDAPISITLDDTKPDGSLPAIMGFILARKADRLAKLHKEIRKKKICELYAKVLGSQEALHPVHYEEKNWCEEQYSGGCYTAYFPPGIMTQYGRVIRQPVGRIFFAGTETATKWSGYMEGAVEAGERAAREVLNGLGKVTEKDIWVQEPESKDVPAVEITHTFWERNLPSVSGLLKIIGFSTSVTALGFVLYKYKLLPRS
Mitogen-activated protein kinase 10 (Homo sapiens), sequence (P53779 whole entry): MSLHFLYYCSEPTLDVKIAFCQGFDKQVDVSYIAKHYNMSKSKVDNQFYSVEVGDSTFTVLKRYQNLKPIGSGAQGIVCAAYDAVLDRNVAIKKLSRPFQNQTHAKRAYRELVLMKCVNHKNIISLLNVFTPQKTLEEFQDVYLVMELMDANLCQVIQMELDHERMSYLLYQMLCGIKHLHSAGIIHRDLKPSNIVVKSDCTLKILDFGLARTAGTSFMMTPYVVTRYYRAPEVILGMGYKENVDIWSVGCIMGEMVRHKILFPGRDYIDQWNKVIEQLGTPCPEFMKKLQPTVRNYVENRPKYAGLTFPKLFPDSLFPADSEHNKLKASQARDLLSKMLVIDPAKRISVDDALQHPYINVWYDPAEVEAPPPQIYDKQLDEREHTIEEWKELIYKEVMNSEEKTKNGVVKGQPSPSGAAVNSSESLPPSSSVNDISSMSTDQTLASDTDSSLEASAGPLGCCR
Cathepsin S (Homo sapiens), sequence (P25774 115-331 limits assumed): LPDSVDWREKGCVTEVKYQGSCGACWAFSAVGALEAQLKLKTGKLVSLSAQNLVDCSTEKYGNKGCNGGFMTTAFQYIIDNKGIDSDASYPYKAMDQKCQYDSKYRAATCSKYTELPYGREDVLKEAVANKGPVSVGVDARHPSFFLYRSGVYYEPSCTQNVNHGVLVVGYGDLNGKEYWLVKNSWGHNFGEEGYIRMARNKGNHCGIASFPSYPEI
Pepsin A (Sus scrofa), sequence (P00791 60-385 limits assumed): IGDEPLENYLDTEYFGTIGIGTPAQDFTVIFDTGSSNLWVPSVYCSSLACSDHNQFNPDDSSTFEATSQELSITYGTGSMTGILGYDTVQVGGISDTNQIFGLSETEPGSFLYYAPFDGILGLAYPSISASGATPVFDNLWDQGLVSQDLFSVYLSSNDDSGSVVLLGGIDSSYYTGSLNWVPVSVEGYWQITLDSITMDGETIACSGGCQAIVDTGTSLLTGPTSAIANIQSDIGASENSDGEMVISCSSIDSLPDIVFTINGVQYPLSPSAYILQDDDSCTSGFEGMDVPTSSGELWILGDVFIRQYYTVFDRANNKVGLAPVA

O=c1cc(-c2ccccc2F)[nH]c2cc3c(cc12)OCO3
inhibition [1]: 55% | GI50 ([2]; MDA-MB-231): 155 nM | CC50 ([2]; MDA-MB-231, read-out: pLC50 (converted)): > 100 µM | TGI ([2]; MDA-MB-231, read-out: pTGI (converted)): 52.5 µM | inhibition [3]: 66% | GI50 [4]: 120 nM | CC50 [4, 33]: 89.1 µM | TGI ([4]; read-out: pTGI (converted)): 501 nM | GI50 ([5]; St-4): 6.61 µM | CC50 ([5]; St-4, read-out: pLC50 (converted)): > 100 µM | TGI ([5]; St-4, read-out: pTGI (converted)): 93.3 µM | GI50 ([6]; OVCAR-5): 813 nM | CC50 ([6]; OVCAR-5, read-out: pLC50 (converted)): > 100 µM | TGI ([6]; OVCAR-5, read-out: pTGI): > 100 µM | GI50 ([7]; SF-295): 115 nM | CC50 ([7]; SF-295, read-out: pLC50 (converted)): > 100 µM | TGI ([7]; SF-295, read-out: pTGI (converted)): 52.5 µM | GI50 ([8]; U-251): 69.2 nM | CC50 ([8]; U-251, read-out: pLC50 (converted)): > 100 µM | TGI ([8]; U-251, read-out: pTGI (converted)): 18.2 µM | GI50 ([9]; RXF 631): 79.4 nM | CC50 ([9]; RXF 631, read-out: pLC50 (converted)): > 100 µM | TGI ([9]; RXF 631, read-out: pTGI (converted)): 501 nM | GI50 [10]: 85.1 nM | CC50 [10, 33]: 63.1 µM | TGI ([10]; read-out: pTGI (converted)): 501 nM | GI50 [11]: 123 nM | CC50 ([11]; read-out: pLC50 (converted)): > 100 µM | TGI ([11]; read-out: pTGI (converted)): 676 nM | Activity [12]: 124% | solubility [13]: 13 ng/mL (≈ 0.0459 µM) | AUC(0-inf) [14]: 417 ng·h/mL | inhibition [15]: 85% | Activity [16]: Active | MRT [17]: 7.3 h | GI50 ([18]; NCI-H23): 1170 nM | CC50 ([18]; NCI-H23, read-out: pLC50 (converted)): > 100 µM | TGI ([18]; NCI-H23, read-out: pTGI): > 100 µM | Cmax [19]: 155 ng/mL | GI50 ([20]; DMS-273): 56.2 nM | CC50 ([20]; DMS-273, read-out: pLC50 (converted)): > 100 µM | TGI ([20]; DMS-273, read-out: pTGI): > 100 µM | inhibition at 10 µM [21]: 52% | GI50 ([22]; MCF7): 158 nM | CC50 ([22]; MCF7, read-out: pLC50 (converted)): > 100 µM | TGI ([22]; MCF7, read-out: pTGI): > 100 µM | inhibition [23]: 1% | GI50 ([24]; HBC5): 776 nM | CC50 ([24]; HBC5, read-out: pLC50 (converted)): > 100 µM | TGI ([24]; HBC5, read-out: pTGI): > 100 µM | GI50 [25]: 28.2 nM | CC50 [25, 33]: 513 nM | TGI ([25]; read-out: pTGI (converted)): 64.6 nM | GI50 ([26]; HCC 2998): 129 nM | CC50 ([26]; HCC 2998, read-out: pLC50 (converted)): > 100 µM | TGI ([26]; HCC 2998, read-out: pTGI (converted)): 1260 nM | half-life [27]: 438 min | GI50 ([28]; SNB-75): 20 µM | CC50 ([28]; SNB-75, read-out: pLC50 (converted)): > 100 µM | TGI ([28]; SNB-75, read-out: pTGI): > 100 µM | Activity [29]: Active | Activity [30]: Active | GI50 ([31]; PC-3): 75.9 nM | CC50 ([31]; PC-3, read-out: pLC50 (converted)): > 100 µM | TGI ([31]; PC-3, read-out: pTGI): > 100 µM | GI50 ([32]; BSY-1): 324 nM | CC50 ([32]; BSY-1, read-out: pLC50 (converted)): > 100 µM | TGI ([32]; BSY-1, read-out: pTGI (converted)): 13.2 µM
